Holding throughout (assay type): cell-based
In assay [1] the target is T1, Mitogen-activated protein kinase 14 (Homo sapiens, UniProt Q16539). Put plainly: Inhibition of anisomycin-induced p38alpha MAPK signalling in human MCF7 cells assessed as inhibition of HSP27 activation at 0.5 uM after 30 mins by SDS PAGE analysis. In short, it runs like this:
(§1)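 MCF-7 cells were preincubated with the compound at the indicated doses for 30 min, then stimulated with 10 μg/mL anisomycin for another 30 min. Total cell lysates were resolved by SDS-PAGE and immunoblotted with antibodies against phosphorylated ATF2, p38 and HSP27, with tubulin as the loading control.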

Assay [2] concerns the target Dual specificity mitogen-activated protein kinase kinase 6 (Homo sapiens) (UniProt P52564). Description: Inhibition of anisomycin-induced MKK6 phosphorylation in human MCF7 cells at 1 to 10 uM after 30 mins by SDS PAGE analysis.
Assay [3] addresses Dual specificity mitogen-activated protein kinase kinase 3 (Homo sapiens) (UniProt P46734). Put plainly: Inhibition of anisomycin-induced MKK3 phosphorylation in human MCF7 cells at 1 to 10 uM after 30 mins by SDS PAGE analysis.
The target of assay [4] is T1, Mitogen-activated protein kinase 14. Description: Inhibition of p38alpha phosphorylation in human MCF7 cells at 0.5 to 10 uM after 30 mins by SDS PAGE analysis. In short, it runs like this: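 MCF-7 cells were preincubated with compound for 30 min, then stimulated with 10 μg/mL anisomycin for another 30 min. Total cell lysates were resolved by SDS-PAGE and immunoblotted for phosphorylated ATF2, p38 and HSP27, with tubulin as the loading control.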

Assay [5] shares this target. Description: Inhibition of anisomycin-induced p38alpha MAPK signalling in human MCF7 cells assessed as inhibition of HSP27 activation at 10 uM after 30 mins by SDS PAGE analysis. The gist of the method: as §1
Assay [6] has the same target. Description: Inhibition of anisomycin-induced p38alpha MAPK signalling in human MCF7 cells assessed as inhibition of ATF2 activation at 10 uM after 30 mins by SDS PAGE analysis. The gist of the method:
as §1

Molecules are shown by their SMILES. Active and inactive are the calls of the source. The calls are words filed in the database; no cut-off is given here.

T1 sequence (Q16539 whole entry): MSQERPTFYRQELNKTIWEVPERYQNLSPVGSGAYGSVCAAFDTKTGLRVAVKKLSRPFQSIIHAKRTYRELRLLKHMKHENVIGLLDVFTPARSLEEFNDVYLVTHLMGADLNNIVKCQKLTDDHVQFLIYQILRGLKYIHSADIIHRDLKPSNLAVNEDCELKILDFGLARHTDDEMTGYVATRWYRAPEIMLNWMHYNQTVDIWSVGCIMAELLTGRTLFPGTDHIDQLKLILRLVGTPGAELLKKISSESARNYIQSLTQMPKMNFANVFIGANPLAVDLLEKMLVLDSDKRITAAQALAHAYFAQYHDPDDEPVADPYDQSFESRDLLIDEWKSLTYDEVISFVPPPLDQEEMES
Chain of Dual specificity mitogen-activated protein kinase kinase 3 (Homo sapiens) (P46734 whole entry): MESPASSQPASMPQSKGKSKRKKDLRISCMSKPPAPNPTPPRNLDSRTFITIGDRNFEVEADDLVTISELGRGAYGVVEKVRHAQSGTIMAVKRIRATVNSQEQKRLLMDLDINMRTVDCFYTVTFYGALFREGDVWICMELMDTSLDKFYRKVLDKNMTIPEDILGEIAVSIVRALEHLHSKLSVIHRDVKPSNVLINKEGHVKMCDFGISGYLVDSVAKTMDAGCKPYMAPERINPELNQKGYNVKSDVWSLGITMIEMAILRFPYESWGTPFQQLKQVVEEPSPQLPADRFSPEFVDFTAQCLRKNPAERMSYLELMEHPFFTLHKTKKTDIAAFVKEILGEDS
Chain of Dual specificity mitogen-activated protein kinase kinase 6 (Homo sapiens) (P52564 whole entry): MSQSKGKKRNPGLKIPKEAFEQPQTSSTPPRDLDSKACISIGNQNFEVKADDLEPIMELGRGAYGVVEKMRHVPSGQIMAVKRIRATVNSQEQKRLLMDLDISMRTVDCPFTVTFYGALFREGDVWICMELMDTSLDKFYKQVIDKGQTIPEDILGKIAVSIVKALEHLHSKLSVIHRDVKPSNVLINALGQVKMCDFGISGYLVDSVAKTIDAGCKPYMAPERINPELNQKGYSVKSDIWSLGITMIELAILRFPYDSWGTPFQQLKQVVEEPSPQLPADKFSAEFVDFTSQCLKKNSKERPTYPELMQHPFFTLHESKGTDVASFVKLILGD

Consider `O=c1c(-c2ccc(F)cc2)c(-c2ccnc(NC3CCCCC3)c2)oc2ccccc12`, for which the inhibition result in assay [1] and in assay [4] was “Active” throughout. Besides, the inhibition result in assay [2] and in assay [3] was “inactive” in each case. In addition, the Imax entry in assay [5] and in assay [6] was “Active” throughout.

Source of the values: ChEMBL document CHEMBL2040781, “Design, synthesis, and biological evaluation of chromone-based p38 MAP kinase inhibitors” (J Med Chem, 2011).
